From PubChem
The list is not random: actives were taken first. Their share in the collection is about 1.6%.
PPC-1+TRAIL kill: PPC-1 cancer cell killing with TRAIL present; PPC-1 cells + TRAIL, ATPLite viability luminescence; cell killing (% activity), % at 4 µM or 5 µM; actives 0.41% (n = 220,000);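 active = cell killing above 50% in the first pass at 4 µM, then a duplicate retest at 5 µM averaging 50% or more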;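 note: plate controls were cells with TRAIL plus DMSO for no effect and medium-only wells lacking cells for full effect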
C8 TRAIL sens: sensitizes caspase-8 expressing cells to TRAIL; NB7+C8 cells + TRAIL, ATPlite viability luminescence; inhibition (viability loss, TRAIL sensitization), % at 10 µM; actives 1% (n = 360,000); AID 624354;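 active = compounds causing at least 50% loss of cell viability in the single-dose screen, relative to plate controls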
FLuc act counter: firefly luciferase counter-screen for stimulation assays | ATPlite luciferase biochemical, luminescence, 10 min; 0 = ATP-free wells, 1 = DMSO control | activation factor at 10 µM | 200,000 tested, under 10 active | AID 1027;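 active = luciferase activation factor, scaled between plate controls, of at least 2 with compound at 10 µM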
Target sequence (P08659 whole entry, looked up): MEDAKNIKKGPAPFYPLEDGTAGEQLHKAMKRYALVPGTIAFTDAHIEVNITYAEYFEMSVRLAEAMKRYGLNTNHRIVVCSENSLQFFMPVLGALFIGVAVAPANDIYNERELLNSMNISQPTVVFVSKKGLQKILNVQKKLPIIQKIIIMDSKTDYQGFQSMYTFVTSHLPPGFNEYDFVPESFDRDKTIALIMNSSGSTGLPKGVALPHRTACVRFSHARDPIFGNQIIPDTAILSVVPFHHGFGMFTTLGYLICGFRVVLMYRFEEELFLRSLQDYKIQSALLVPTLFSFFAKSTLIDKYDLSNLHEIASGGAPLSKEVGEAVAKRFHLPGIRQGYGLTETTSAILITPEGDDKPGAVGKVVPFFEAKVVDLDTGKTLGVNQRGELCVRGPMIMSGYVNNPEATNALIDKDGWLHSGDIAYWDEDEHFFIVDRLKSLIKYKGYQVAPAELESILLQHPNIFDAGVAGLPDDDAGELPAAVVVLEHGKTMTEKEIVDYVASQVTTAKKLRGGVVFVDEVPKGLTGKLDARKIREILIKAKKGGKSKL
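Material: Luciferase/luciferin reagent mix | Doses: Test compounds dosed from 2 mM stocks in 100% DMSO | Timing: 10 min incubation after luciferase reagent addition, room temperature | Measured by: Luminescence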
FLuc inh counter: Photinus pyralis luciferase inhibition counter-screen; actives 1.5% (n = 200,000); inhibition, % at 10 µM; ATPLite firefly luciferase biochemical luminescence, 10 min; P08659; AID 1006;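 active = inhibition above about 50% when tested at 10 µM, limit read from the data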
Numbers without * were called inactive; . = no result shown.

SMILES | PPC-1+TRAIL kill | C8 TRAIL sens | FLuc act counter | FLuc inh counter
Cc1cc(NC(=O)CC2(CC(=O)O)CCCC2)n(C)n1 | 17 | -15 | . | .
Cc1ccc(C)c(OCCC(=O)OCC(=O)Nc2ccc(Cl)cn2)c1 | . | 20 | . | .
COn1c(-c2ccccc2)nc2ccc(Cl)cc21 | 0 | 0 | 0.8 | 20
O=C(COC(=O)Cc1c(F)cccc1Cl)NCc1ccc2c(c1)OCO2 | . | 8 | . | .
O=C1NC(=S)S/C1=C/c1ccc(N2CCOCC2)o1 | 25 | 17 | 0.4 | 64*
Cc1cc(O)c2c(c1O)C(=O)[C@]13C(=C2O)C(=O)[C@@H]2[C@@H](O)[C@H]1[C@@H]1[C@H](O)[C@H]3C(=O)C3=C(O)c4c(O)cc(C)c(O)c4C(=O)[C@]312 | . | 48* | . | .
COc1ccccc1C(=O)NCCC(=O)NCC1COc2ccccc2O1 (centres undefined) | . | -3 | . | .
O=C(Cn1cnc(S(=O)(=O)N2CCCC2)c1)Nc1cccc(F)c1 | . | -15 | . | .
COC(=O)c1ccc(C(=O)NC(=S)Nc2nc3c(s2)CCCC3)cc1 | -7 | 13 | 1 | -4
CN(C)c1cccc(-c2nnc(SCCCC#N)o2)c1 | 20 | 14 | 0.4 | 56*
Cc1cc(=O)[nH]c(SCC(=O)Nc2cc(S(=O)(=O)N3CCCC3)ccc2Cl)n1 | 16 | -1 | . | .
Cc1ccc2nc(-c3ccc4c(c3)NC(=O)CO4)cn2c1 | 48 | 33 | . | .
COc1ccc(CCNC(=O)CCc2cc(OC)c(OC)c(OC)c2)cc1OC | . | 12 | . | .
COc1cc(SC)ccc1C(=O)Nc1ccc(OCC(=O)N2CCOCC2)cc1 | . | 86* | . | .
O=C(Cc1ccsc1-c1ccccc1)NO | 7 | 63* | 1 | -4
CSc1ccccc1-c1nnc(-c2ccccc2)o1 | 10 | 39 | 0.4 | 64*
O=C(/C=C/c1ccccc1)NC(=S)NNC(=O)Cc1cccs1 | 24 | 11 | 1 | 3
COc1ccc2c(c1)nc(N)n2Cc1ccccc1 | 8 | 1 | 1 | -4
COc1ccc(NC(=O)c2cccc(NC(=O)c3ccccc3)c2)cc1 | . | -1 | . | .
CCCn1c(SCC(=O)NC2CCCC2)nnc1C(C)C | . | 2 | . | .
CCCCc1ccc(NC(=O)c2cnccn2)cc1 | 21 | 55* | 0.2 | 76*
N/C(=N\OC(=O)c1cccs1)c1cccnc1 | . | -9 | . | .
O=C(COc1ccc(Cl)cc1Cl)Nc1cccnc1 | 16 | 32 | 0.4 | 58*
CC(=O)c1cccc(NC(=O)C2Cc3c(-c4cccc(C(C)=O)c4)ccnc3O2)c1 (centres undefined) | . | 13 | . | .
O=C(N/N=C/C(Cl)=C/c1ccccc1)c1ccco1 | 5 | 31 | 0.4 | 64*
SMILES | PPC-1+TRAIL kill | C8 TRAIL sens | FLuc act counter | FLuc inh counter
Cc1ccc(Cl)cc1N1CCN(C(=O)c2noc(C(C)C)c2[N+](=O)[O-])CC1 | . | 95* | . | .
CCc1c(C)[nH]c2c(C)cccc2c1=O | 3 | 52* | 1 | 0
O=C(Nc1nc(-c2ccccc2)cs1)c1ccc(N2CCOCC2)c([N+](=O)[O-])c1 | 42 | 83* | 1 | -5
COc1cc(SC)ccc1C(=O)Nc1ccc(C)cc1 | 23 | 25 | 0.5 | 54*
Cc1ccc(S(=O)(=O)N2C[C@]3(O)C[C@@H]4C(=O)N(c5ccccc5)C(=O)[C@@H]4C[C@]3(OC(=O)Nc3cccs3)C2)cc1 | . | 0 | . | .
COc1cccc(C(=O)O/N=C(\C)c2cnccn2)c1 | 5 | -1 | 0.3 | 65*
O=S(=O)(c1ccc2c(c1)C(=NO)c1cc(S(=O)(=O)N3CCCCC3)ccc1-2)N1CCCCC1 | 95* | 91* | 0.8 | 17
Cc1ccccc1-c1nnc(SCC(=O)Nc2cccnc2Cl)o1 | . | 64* | . | .
Cc1ccc(-c2nc3ccccn3c2C=O)cc1 | 17 | 19 | 0.5 | 50*
Clc1nc(-c2ccccn2)nc2scc(-c3ccccc3)c12 | 72* | 46 | 0 | 97*
Cc1cc(NC(=O)CSC2=NS(=O)(=O)c3ccccc3N2)no1 | . | -3 | . | .
CC(C)(C)OC(=O)N/N=C\c1ccc[nH]1 | 28 | 2 | 0.4 | 62*
COc1ccc(Cc2c(C)nc(N)nc2Cl)cc1 | 7 | -5 | 1 | -3
Cc1ccc(S(=O)(=O)N2CCN(C(=O)COC(=O)CCOc3ccccc3)CC2)c(C)c1 | . | 8 | . | .
COc1ccc(NC(=O)c2ccc(-c3ccc(OC)cc3)s2)cc1 | 12 | -5 | 1 | -4
O=C(Nc1ccc2ccccc2c1)c1ccc(Cl)cc1 | . | 57* | . | .
CCOC(=O)NN=C1CN(S(=O)(=O)c2ccc(C)cc2)C1 | . | -19 | . | .
CC1=C(/C=C/C(C)=C/C=C/C(C)=C/C(=O)Nc2ccc(O)cc2)C(C)(C)CCC1 | . | 80* | . | .
COc1cc(NC(=O)c2ccccc2)cc(OC)c1 | 15 | 21 | 0.7 | 25
COC(=O)N/N=C/c1cc(C)n(-c2ccc(Br)cc2)c1C | 7 | 3 | . | .
O=C(NOCc1ccccc1)c1ccc(Cl)cc1Cl | . | 58* | . | .
Cc1ccc2nc(-c3ccc(NC(=O)COCC(=O)O)cc3)sc2c1 | 32 | 23 | . | .
Cc1ccc(CN=C2Nc3ccccc3CS2)cc1 | 34 | 49 | 0.2 | 81*
CCOC(=O)CNC(=O)CSc1nnc(NC(=O)c2ccccc2Cl)s1 | 40 | 44 | 0.3 | 69*
CCOC(=O)c1ccc(OCC(=O)c2ccc(O)cc2O)cc1 | 32 | 43 | 0.4 | 59*
SMILES | PPC-1+TRAIL kill | C8 TRAIL sens | FLuc act counter | FLuc inh counter
COc1cc(C(=O)O[C@H]2CC(C)=CC[C@@]3(C)CC[C@@](O)(C(C)C)[C@H]23)ccc1O | . | 8 | . | .
O=C(Oc1c(CN2CCOCC2)cc(Cl)c2cccnc12)c1ccccc1Cl | 10 | 54* | 1 | -4
COCCNC(=O)/C(C#N)=C/c1c(F)cccc1Cl | 21 | 4 | 1 | -1
Cc1cccc(/C=C\c2nc3ccccc3c(=O)[nH]2)c1 | 38 | 58* | 0.3 | 73*
O=C(Nc1cccc([N+](=O)[O-])c1)c1ccc2ccccc2c1O | 28 | 54* | . | .
COCCNC(=O)C(=O)N/N=C/c1ccccc1C(F)(F)F | 6 | -9 | 1 | -4
Cc1ccc(S(=O)(=O)NCc2ccccn2)cc1C | . | -3 | . | .
CC(C)c1onc(C(=O)N2CCN(c3ccc(F)cc3)CC2)c1[N+](=O)[O-] | . | 65* | . | .
CN(C)c1ccc(-c2nc3cc(N)ccc3o2)cc1 | . | 83* | . | .
Cc1ccc2cc(NC(=O)CC(CC(=O)O)c3ccccc3)ccc2n1 (centres undefined) | . | -17 | . | .
O=C(CC(Nc1ccc(F)cc1)C(=O)O)c1ccccc1 (centres undefined) | 5 | 60* | 0.1 | 87*
Cc1nc2cc(NC(=O)c3ccco3)ccc2n1C | . | 51* | . | .
O=C(O/N=C1/CCSc2ccccc21)c1ccccc1 | 23 | -4 | 0.3 | 75*
CN(Cc1cnc2nc(N)nc(N)c2n1)c1ccc(C(=O)NC(CCC(=O)O)C(=O)O)cc1C(F)(F)F (centres undefined) | . | 82* | . | .
CCc1ccc(C(=O)COC(=O)[C@@H](NC(N)=O)[C@@H](C)CC)cc1 | 17 | 40 | 0.1 | 89*
COc1ccc(NC(=O)c2cc3ccccn3n2)cc1 | 48 | 1 | 0.2 | 80*
COc1cccc(NC(=O)CSc2nnc(-c3ccc(C)cc3)o2)c1 | 57* | 14 | 1.1 | -5
CCOC(=O)c1ccc(N2C(=O)C3C(/C=C/c4ccccc4)OC4(C(=O)c5ccccc5C4=O)C3C2=O)cc1 (centres undefined) | 55* | -10 | 1.1 | -8
